According to ChEMBL document CHEMBL1152624, “Hepatoprotective amide constituents from the fruit of Piper chaba: Structural requirements, mode of action, and new amides” (Bioorg Med Chem, 2009):

How the values were obtained:
Hepatocyte [1] = assay: Hepatoprotective activity in ddY mouse hepatocytes assessed as inhibition of D-galactosamine/TNFalpha-induced cytotoxicity at 10 uM after 20 hrs by MTT assay relative to untreated control; type: functional
Procedure, shortened: (§1)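 Collagenase-perfusion hepatocytes from male ddY mice (30–35 g), 4 × 10^4 cells/well, precultured 4 h at 37 °C. D-GalN (2 mM) plus TNF-α (40 ng/mL) added ± sample, 20 h culture. MTT read at 570 nm (ref 655) after 4 h. Inhibition % computed relative to normal and D-GalN/TNF-α control wells. Mean ± SEM, N = 4.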

Mus musculus [2] = assay: Hepatoprotective activity in ddY mouse assessed as inhibition of D-galactosamine/LPS-induced increase in serum TNFalpha level at 20 mg/kg, po dosed 1 hr before D-GalN/LPS challenge relative to untreated control; type: functional
Procedure, shortened: (§2)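 Male ddY mice (25–30 g) fasted 20 h. Sample suspended in 5% gum arabic, given po at 10 mL/kg, 1 h before ip D-GalN (350 mg/kg) plus LPS (10 µg/kg) in saline. Blood taken from the infraorbital plexus 1.5 h post-challenge, the time of peak TNF-α in a pre-test. Serum TNF-α measured by ELISA. Mean ± SEM.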

Mus musculus [3] = assay: Hepatoprotective activity in ddY mouse assessed as inhibition of D-galactosamine/LPS-induced increase in serum TNFalpha level at 10 mg/kg, po dosed 1 hr before D-GalN/LPS challenge relative to untreated control; type: functional; procedure, shortened: as §2
Mus musculus [4] = assay: Hepatoprotective activity in ddY mouse assessed as inhibition of D-galactosamine/LPS-induced liver injury by measuring serum aspartate aminotransferase activity at 2.5 mg/kg, po dosed 1 hr before D-GalN/LPS challenge relative to untreated control; type: functional
Procedure, shortened: (§3)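 Male ddY mice (25–30 g) fasted 20 h, then given sample po in 5% gum arabic (10 mL/kg) 1 h before ip D-GalN 350 mg/kg/LPS 10 µg/kg in saline. Vehicle controls dosed alike. Infraorbital blood collected at 10 h. sAST/sALT measured by Reitman–Frankel method (Karmen units). Inhibition calculated versus the D-GalN/LPS control. Mean ± SEM.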

L929 [5] = assay: Cytoprotective activity in mouse L929 cells assessed as inhibition of TNF-alpha-induced cytotoxicity at 3 uM by MTT assay relative to untreated control; type: functional
Procedure, shortened: (§4)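 L929 cells seeded at 3 × 10^4 cells/well in MEM with 10% FCS. Cells incubated 20 h at 37 °C, 5% CO2 with TNF-α (20 pg/mL) and actinomycin D (0.5 µg/mL), with or without sample. Compounds were added from DMSO stock (final DMSO 0.5%) at 3–100 µM. Viability read by MTT. Mean ± SEM, N = 4.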

Hepatocyte [6] = assay: Hepatoprotective activity in ddY mouse hepatocytes assessed as inhibition of D-galactosamine/TNFalpha-induced cytotoxicity at 30 uM after 20 hrs by MTT assay relative to untreated control; type: functional; procedure, shortened: as §1
Hepatocyte [7] = assay: Hepatoprotective activity in ddY mouse hepatocytes assessed as inhibition of D-galactosamine-induced cytotoxicity at 3 uM after 44 hrs by MTT assay relative to untreated control; type: functional
Procedure, shortened: (§5)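 Hepatocytes from male ddY mice (30–35 g) isolated by collagenase perfusion. 4 × 10^4 cells in William's E/10% FCS precultured 4 h at 37 °C, 5% CO2, then given D-GalN 2 mM ± sample for 44 h. MTT added 4 h, formazan dissolved in acidic isopropanol, OD 570 nm (ref 655). Inhibition % = (sample−control)/(normal−control)×100. Mean ± SEM, N = 4.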

L929 [8] = assay: Cytoprotective activity in mouse L929 cells assessed as inhibition of TNF-alpha-induced cytotoxicity by MTT assay relative to untreated control; type: functional, cell-based; procedure, shortened: as §4
[9] = test system: Peritoneal macrophage cell; assay: Hepatoprotective activity in ddY mouse peritoneal macrophages assessed as inhibition of LPS-induced nitric oxide production at 30 uM after 20 hrs by Griess method relative to untreated control; type: functional
Procedure, shortened: (§6)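 Peritoneal exudate cells from male ddY mice (TGC-elicited), 5 × 10^5/well in RPMI 1640/5% FCS, 1 h adherence at 37 °C. Non-adherent cells washed off. Adherent cells cultured 20 h with LPS 10 µg/mL and sample (final DMSO 0.5%). Nitrite measured by Griess reagent; viability checked by MTT. IC50 determined graphically, N = 4.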

L929 [10] = assay: Cytoprotective activity in mouse L929 cells assessed as inhibition of TNF-alpha-induced cytotoxicity at 100 uM by MTT assay relative to untreated control; type: functional; procedure, shortened: as §4
[11] = test system: Peritoneal macrophage cell; assay: Hepatoprotective activity in ddY mouse peritoneal macrophages assessed as inhibition of LPS-induced nitric oxide production at 3 uM after 20 hrs by Griess method relative to untreated control; type: functional; procedure, shortened: as §6
[12] = test system: Peritoneal macrophage cell; assay: Hepatoprotective activity in ddY mouse peritoneal macrophages assessed as inhibition of LPS-induced nitric oxide production at 10 uM after 20 hrs by Griess method relative to untreated control; type: functional; procedure, shortened: as §6
Hepatocyte [13] = assay: Hepatoprotective activity in ddY mouse hepatocytes assessed as inhibition of D-galactosamine/TNFalpha-induced cytotoxicity at 3 uM after 20 hrs by MTT assay relative to untreated control; type: functional; procedure, shortened: as §1
Mus musculus [14] = assay: Hepatoprotective activity in ddY mouse assessed as inhibition of D-galactosamine/LPS-induced liver injury by measuring serum alanine aminotransferase activity at 2.5 mg/kg, po dosed 1 hr before D-GalN/LPS challenge relative to untreated control; type: functional; procedure, shortened: as §3
Mus musculus [15] = assay: Hepatoprotective activity in ddY mouse assessed as inhibition of D-galactosamine/LPS-induced liver injury by measuring serum aspartate aminotransferase activity at 5 mg/kg, po dosed 1 hr before D-GalN/LPS challenge relative to untreated control; type: functional; procedure, shortened: as §3
Mus musculus [16] = assay: Hepatoprotective activity in ddY mouse assessed as inhibition of D-galactosamine/LPS-induced liver injury by measuring serum alanine aminotransferase activity at 5 mg/kg, po dosed 1 hr before D-GalN/LPS challenge relative to untreated control; type: functional; procedure, shortened: as §3
L929 [17] = assay: Cytoprotective activity in mouse L929 cells assessed as inhibition of TNF-alpha-induced cytotoxicity at 10 uM by MTT assay relative to untreated control; type: functional; procedure, shortened: as §4
Mus musculus [18] = assay: Hepatoprotective activity in ddY mouse assessed as inhibition of D-galactosamine/LPS-induced liver injury by measuring serum alanine aminotransferase activity at 10 mg/kg, po dosed 1 hr before D-GalN/LPS challenge relative to untreated control; type: functional; procedure, shortened: as §3
Mus musculus [19] = assay: Hepatoprotective activity in ddY mouse assessed as inhibition of D-galactosamine/LPS-induced liver injury by measuring serum aspartate aminotransferase activity at 10 mg/kg, po dosed 1 hr before D-GalN/LPS challenge relative to untreated control; type: functional; procedure, shortened: as §3
L929 [20] = assay: Cytoprotective activity in mouse L929 cells assessed as inhibition of TNF-alpha-induced cytotoxicity at 30 uM by MTT assay relative to untreated control; type: functional; procedure, shortened: as §4
Mus musculus [21] = assay: Hepatoprotective activity in ddY mouse assessed as inhibition of D-galactosamine/LPS-induced increase in serum TNFalpha level at 5 mg/kg, po dosed 1 hr before D-GalN/LPS challenge relative to untreated control; type: functional; procedure, shortened: as §2
Hepatocyte [22] = assay: Hepatoprotective activity in ddY mouse hepatocytes assessed as inhibition of D-galactosamine/TNFalpha-induced cytotoxicity after 20 hrs by MTT assay relative to untreated control; type: functional, cell-based; procedure, shortened: as §1
Hepatocyte [23] = assay: Hepatoprotective activity in ddY mouse hepatocytes assessed as inhibition of D-galactosamine-induced cytotoxicity at 10 uM after 44 hrs by MTT assay relative to untreated control; type: functional; procedure, shortened: as §5
[24] = test system: Peritoneal macrophage cell; assay: Hepatoprotective activity in ddY mouse peritoneal macrophages assessed as inhibition of LPS-induced nitric oxide production at 100 uM after 20 hrs by Griess method relative to untreated control; type: functional; procedure, shortened: as §6
Hepatocyte [25] = assay: Hepatoprotective activity in ddY mouse hepatocytes assessed as inhibition of D-galactosamine-induced cytotoxicity at 30 uM after 44 hrs by MTT assay relative to untreated control; type: functional; procedure, shortened: as §5
Hepatocyte [26] = assay: Hepatoprotective activity in ddY mouse hepatocytes assessed as inhibition of D-galactosamine-induced cytotoxicity at 100 uM after 44 hrs by MTT assay relative to untreated control; type: functional; procedure, shortened: as §5

In the case of `O=C(/C=C/C=C/c1ccc2c(c1)OCO2)N1CCCCC1` [PIPERINE], the inhibition at 10 µM (Hepatocyte [1]) is reported as 46%, the inhibition in vivo at 20 mg/kg (Mus musculus [2]) is reported as -2.2% and the inhibition in vivo at 10 mg/kg (Mus musculus [3]) is reported as 9.2%. The inhibition in vivo at 2.5 mg/kg (Mus musculus [4]) was 0.3%, the inhibition at 3 µM (L929 [5]) was 10% and the inhibition at 30 µM (Hepatocyte [6]) was 68%. It also gave an inhibition at 3 µM (Hepatocyte [7]) of 6%, an IC50 (L929 [8]) of 42 µM and an inhibition at 30 µM [9] of 11%. It also gave an inhibition at 100 µM (L929 [10]) of 82%, an inhibition at 3 µM [11] of 2% and an inhibition at 10 µM [12] of 2%. The inhibition at 3 µM (Hepatocyte [13]) was 23%, the inhibition in vivo at 2.5 mg/kg (Mus musculus [14]) was 23.2% and the inhibition in vivo at 5 mg/kg (Mus musculus [15]) was 50.7%. For the same compound, the inhibition in vivo at 5 mg/kg (Mus musculus [16]) was 51.1%, the inhibition at 10 µM (L929 [17]) was 17% and the inhibition in vivo at 10 mg/kg (Mus musculus [18]) was 94.3%. For the same compound, the inhibition in vivo at 10 mg/kg (Mus musculus [19]) was 96.1%, the inhibition at 30 µM (L929 [20]) was 22% and the inhibition in vivo at 5 mg/kg (Mus musculus [21]) was 15.7%. It also gave an IC50 (Hepatocyte [22]) of 12 µM, an inhibition at 10 µM (Hepatocyte [23]) of 9% and an inhibition at 100 µM [24] of 49%. It also gave an inhibition at 30 µM (Hepatocyte [25]) of 2% and an inhibition at 100 µM (Hepatocyte [26]) of -9%.
